The nature of data set [1]: Volume of distribution at steady state in cynomolgus monkey at 1 mg/kg, iv and 3 or 5 mg/kg, po. Type of data set: ADME, organism-based, Macaca fascicularis. Conditions: in vivo, read-out: Vdss. The gist of the method:
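Male mice, rats, dogs and cynomolgus monkeys, fasted overnight, fed after dosing. Intravenous dose 1 mg/kg in saline or 12% sulfobutyl ether β-cyclodextrin; oral arm 3 or 5 mg/kg in 0.5% methylcellulose. Steady-state volume derived from plasma concentration−time data; mean ± SD for n = 3, individual values for n = 2.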

Data set [2] can be described thus: Fraction unbound in dog plasma at 2 uM by equilibrium dialysis method. Type of data set: ADME, cell-free, Canis lupus familiaris. The gist of the method: (§1)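 Compound at 2 μM in mouse, rat, dog, monkey or human plasma; unbound fraction measured by equilibrium dialysis and reported as a mean.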
(Equilibrium dialysis compares concentrations on both sides of a semipermeable membrane.)

The nature of data set [3]: Elimination half life in CD-1 mouse at 1 mg/kg, iv and 3 or 5 mg/kg, po. The format is ADME, organism-based. Conditions: in vivo. The gist of the method: (§2)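 Male CD-1 mice (25−35 g), cannulated Wistar-Han rats (250 g), beagle dogs (12 kg) and cynomolgus monkeys (7 kg), fasted overnight and fed 1.0 or 2.0 h after dosing. iv 1 mg/kg in saline or 12% sulfobutyl ether β-cyclodextrin; po 3 or 5 mg/kg in 0.5% methylcellulose. Parameters calculated from plasma concentration−time data; mean ± SD for n = 3, individual values for n = 2.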

Data set [4] in a line: Oral bioavailability in CD-1 mouse at 3 or 5 mg/kg. The conditions noted are these: in vivo. The format is ADME, organism-based. The gist of the method:
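Male CD-1 mice, Wistar-Han rats, beagle dogs and cynomolgus monkeys, fasted overnight and fed after dosing. Given po at 3 or 5 mg/kg in 0.5% methylcellulose, with an iv reference dose of 1 mg/kg. Bioavailability derived from plasma concentration−time data; mean ± SD (n = 3) or individual values (n = 2).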

Data set [5] can be described thus: Fraction unbound in human plasma at 2 uM by equilibrium dialysis method. Type of data set: ADME, cell-free. In outline:
as §1

Data set [6] has as its target T1, Cytochrome P450 2B6 (Homo sapiens, UniProt P20813).
T1 sequence (P20813 whole entry): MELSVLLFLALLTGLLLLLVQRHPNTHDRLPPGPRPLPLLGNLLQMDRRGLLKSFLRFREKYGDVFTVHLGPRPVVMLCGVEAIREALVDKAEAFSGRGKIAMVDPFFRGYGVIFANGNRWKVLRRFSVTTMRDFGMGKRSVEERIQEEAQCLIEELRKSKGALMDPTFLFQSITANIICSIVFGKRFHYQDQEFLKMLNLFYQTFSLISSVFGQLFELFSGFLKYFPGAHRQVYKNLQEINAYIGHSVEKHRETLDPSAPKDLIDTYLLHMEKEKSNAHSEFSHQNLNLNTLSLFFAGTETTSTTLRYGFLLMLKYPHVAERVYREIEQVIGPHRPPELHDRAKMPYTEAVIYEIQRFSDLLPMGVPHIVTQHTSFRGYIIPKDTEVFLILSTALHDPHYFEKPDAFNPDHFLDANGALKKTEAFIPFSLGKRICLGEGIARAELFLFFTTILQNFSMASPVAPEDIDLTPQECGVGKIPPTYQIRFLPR
Put plainly: Time-dependent inhibition of CYP2B6 in human liver microsomes. Type of data set: ADME. The gist of the method: (§3)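 Time- and concentration-dependent CYP inhibition assessed by an IC₅₀ shift assay in human liver microsomes.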
(Microsomes from liver hold many membrane-bound enzymes, among them those of drug oxidation.)

Data set [7] has as its target T2, Cytochrome P450 2C8 (Homo sapiens, UniProt P10632).
T2 sequence (P10632 whole entry): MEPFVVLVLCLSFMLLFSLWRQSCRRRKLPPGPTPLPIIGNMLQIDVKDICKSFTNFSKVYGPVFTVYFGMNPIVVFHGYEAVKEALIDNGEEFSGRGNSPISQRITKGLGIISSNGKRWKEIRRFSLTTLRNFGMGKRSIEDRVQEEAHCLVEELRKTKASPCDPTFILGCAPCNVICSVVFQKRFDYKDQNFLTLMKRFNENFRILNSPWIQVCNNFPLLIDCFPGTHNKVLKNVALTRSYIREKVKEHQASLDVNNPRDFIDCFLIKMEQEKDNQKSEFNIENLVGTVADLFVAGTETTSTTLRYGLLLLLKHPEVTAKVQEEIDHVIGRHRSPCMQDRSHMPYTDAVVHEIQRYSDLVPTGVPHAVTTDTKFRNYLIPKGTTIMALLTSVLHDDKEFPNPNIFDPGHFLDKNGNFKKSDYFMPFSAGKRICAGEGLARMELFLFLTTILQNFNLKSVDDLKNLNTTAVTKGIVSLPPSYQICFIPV
The data set can be described thus: Reversible inhibition of CYP2C8 amodiaquine-N-deethylase activity in human liver microsomes by LC-MS/MS analysis. Type of data set: ADME. The gist of the method:
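Reversible inhibition of the major CYP enzymes tested in human liver microsomes using established protocols.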

The nature of data set [8]: Plasma clearance in cynomolgus monkey at 1 mg/kg, iv and 3 or 5 mg/kg, po. The format is ADME, organism-based, Macaca fascicularis. In outline: as §2
For data set [9], the target named is T3, Cytochrome P450 1A2 (Homo sapiens, UniProt P05177).
T3 sequence (P05177 whole entry): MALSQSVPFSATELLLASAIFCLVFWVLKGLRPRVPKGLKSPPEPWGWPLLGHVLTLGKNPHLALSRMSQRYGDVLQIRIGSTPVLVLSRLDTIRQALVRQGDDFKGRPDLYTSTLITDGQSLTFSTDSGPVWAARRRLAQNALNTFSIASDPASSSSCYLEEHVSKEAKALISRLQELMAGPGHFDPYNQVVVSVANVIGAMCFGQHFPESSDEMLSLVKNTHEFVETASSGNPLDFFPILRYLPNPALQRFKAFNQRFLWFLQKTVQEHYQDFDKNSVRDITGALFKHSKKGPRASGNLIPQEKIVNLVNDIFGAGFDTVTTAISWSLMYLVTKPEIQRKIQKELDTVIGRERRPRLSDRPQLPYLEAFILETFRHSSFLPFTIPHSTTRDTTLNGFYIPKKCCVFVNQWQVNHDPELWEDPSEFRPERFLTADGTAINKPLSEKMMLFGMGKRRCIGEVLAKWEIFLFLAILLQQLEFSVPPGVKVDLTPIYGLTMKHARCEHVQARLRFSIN
The data set can be described thus: Time-dependent inhibition of CYP1A2 in human liver microsomes. The format is ADME. In outline: as §3

Data set [10] has as its system Hepatocyte. The data set can be described thus: Metabolic stability in cryopreserved human hepatocytes assessed as GSH adduct formation. The format is ADME, cell-based. In outline: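 Incubation in NADPH-supplemented human liver microsomes or cryopreserved human hepatocytes, examined for glutathione adduct formation.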
A short description of data set [11]: Tmax in CD-1 mouse at 3 or 5 mg/kg, po. The conditions noted are these: in vivo. The format is ADME, organism-based. The gist of the method:
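Male animals (CD-1 mice 25−35 g, cannulated Wistar-Han rats 250 g, beagle dogs 12 kg, cynomolgus monkeys 7 kg), fasted overnight and fed 1.0 or 2.0 h after dosing, water ad libitum. Oral dose 3 or 5 mg/kg in 0.5% methylcellulose. Parameters calculated from plasma concentration−time data; mean ± SD for n = 3, individual values for n = 2.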

The nature of data set [12]: Drug metabolism assessed as formation of 5-(2,4-dimethoxyphenyl)-7-oxo-2,3,4,7-tetrahydrooxazolo[3,2-a]pyrimidin-4-ium at 10 uM after 60 mins by LC-MS/MS analysis in presence of human MPO/H2O2/Cl-. The format is physicochemical. The conditions noted are these: 1 h. In outline:
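Also incubated at 10 μM in a human MPO/H₂O₂/Cl⁻ system. Parent and cyclic ether product tracked by LC−MS/MS using retention time and MH⁺.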

A short description of data set [13]: Retention time of the compound in sodium phosphate buffer at 10 uM after 60 mins by LC-MS/MS analysis in presence of H2O2. The format is physicochemical. Conditions: 1 h.

What is called fraction unbound is free concentration divided by total concentration. For orientation: half-life means the time in which the quantity being followed falls by half. In general, bioavailability refers to the share of a dose that reaches the circulation, judged against a reference dose that is usually intravenous. As a reminder, the IC50 is the concentration at which inhibition is half-maximal. The Tmax is the time from dosing to the highest level. As for `COc1ccc(Cl)cc1-c1cc(=O)[nH]c(=S)n1CC(N)=O` [PF-06282999], in data set [1], the Vd came to 1.09 L/kg. In addition, the fraction unbound at 2 µM in data set [2] stood at 0.46; in data set [5] it was 0.376. The half-life in data set [3] was 1.36 h. Further, the bioavailability in data set [4] is 100%. Further, the IC50 in [6], in [7] and in [9] was over 100 µM in each case. Besides, the clearance in [8] worked out at 10.3 mL/min/kg. In addition, the Stability entry in data set [10] is reported as “Stable”. The Tmax in data set [11] was 1 h.

Take `COc1ccc(-c2cc(=O)[nH]c(=S)n2CCO)c(OC)c1`: the Drug metabolism result in [12] is “metabolite_detected”. For the same compound, the Retention_time in data set [13] came out at 17.49 min.

The values above are taken from ChEMBL document CHEMBL3632461 (J Med Chem, 2015).
